We go through 11 compounds from ChEMBL document CHEMBL4177761, “Highlights of the Structure-Activity Relationships of Benzimidazole Linked Pyrrolidines Leading to the Discovery of the Hepatitis C Virus NS5A Inhibitor Pibrentasvir (ABT-530)” (J Med Chem, 2018).

A short description of data set [1]: Solubility of the compound by CLND method. It is filed as physicochemical.
A short description of data set [2]: Lipophilicity, log D of the compound by HPLC method. It is filed as physicochemical.
Data set [3] can be described thus: Intrinsic clearance in human microsomes. It is filed as ADME, Microsome.
Data set [4] in a line: Intrinsic clearance in rat microsomes. It is filed as ADME, Microsome.
Data set [5] deals with T1, Nonstructural protein 5A (Hepatitis C virus), Q5L478 [Y93H].
T1 sequence (whole entry): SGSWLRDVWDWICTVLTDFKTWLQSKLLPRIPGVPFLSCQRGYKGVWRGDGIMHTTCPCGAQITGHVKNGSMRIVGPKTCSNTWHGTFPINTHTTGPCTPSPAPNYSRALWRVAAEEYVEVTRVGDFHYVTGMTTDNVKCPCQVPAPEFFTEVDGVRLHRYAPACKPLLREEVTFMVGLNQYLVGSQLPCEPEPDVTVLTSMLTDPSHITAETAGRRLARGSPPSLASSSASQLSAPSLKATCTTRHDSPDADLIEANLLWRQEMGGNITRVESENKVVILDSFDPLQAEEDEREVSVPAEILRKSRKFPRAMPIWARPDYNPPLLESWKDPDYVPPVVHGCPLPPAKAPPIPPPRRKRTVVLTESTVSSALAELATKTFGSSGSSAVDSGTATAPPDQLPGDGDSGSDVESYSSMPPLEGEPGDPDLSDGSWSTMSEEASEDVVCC
Nature of the data set: Inhibition of NS5A Y93H mutant in HuH7 cell infected HCV genotype 1a H77 assessed as decrease in viral replication after 4 days by luciferase reporter gene assay relative to wild type protein. The settings on record: Hepatitis C virus (isolate H77). Put shortly: (§1)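 Stable subgenomic luciferase replicons in Huh-7 cells: genotype 1a-H77 carrying NS5A substitutions M28T, Q30E, Q30R, Y93C, Y93H or Y93N, tested alongside the wild-type replicon. Cells are incubated 4 days with compound in DMEM with 5% FBS. Luciferase read-out, EC50 by 4-parameter logistic fit, and fold change versus wild type.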
On the technique in general: In a reporter assay the amount or activity of a reporter protein is the signal.

Data set [6] has as its target T2, Nonstructural protein 5A (Hepatitis C virus) (UniProt Q5L478).
T2 sequence (whole entry): T1 sequence (whole entry) with H93Y
The data set can be described thus: Inhibition of NS5A M28T mutant in HuH7 cell infected HCV genotype 1a H77 assessed as decrease in viral replication after 4 days by luciferase reporter gene assay relative to wild type protein. The settings on record: Hepatitis C virus (isolate H77). Put shortly: as §1

Data set [7] deals with T2, Nonstructural protein 5A (Hepatitis C virus). Nature of the data set: Inhibition of NS5A Q30E mutant in HuH7 cell infected HCV genotype 1a H77 assessed as decrease in viral replication after 4 days by luciferase reporter gene assay relative to wild type protein. The settings on record: Hepatitis C virus (isolate H77). Put shortly:
as §1

Data set [8] deals with T3, Nonstructural protein 5A (Hepatitis C virus), Q5L478 [Y93C].
T3 sequence (whole entry): T1 sequence (whole entry) with H93C
The data set can be described thus: Inhibition of NS5A Y93C mutant in HuH7 cell infected HCV genotype 1a H77 assessed as decrease in viral replication after 4 days by luciferase reporter gene assay relative to wild type protein. As to conditions: Hepatitis C virus (isolate H77). Put shortly:
as §1

Data set [9] concerns T1, Nonstructural protein 5A (Hepatitis C virus), Q5L478 [Y93H]. The data set can be described thus: Inhibition of NS5A Y93H mutant in HuH7 cell infected HCV genotype 1b Con1 assessed as decrease in viral replication after 4 days by luciferase reporter gene assay relative to wild type protein. The settings on record: Hepatitis C virus (isolate Con1). Put shortly:
(§2)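 Stable subgenomic luciferase replicons in Huh-7 cells: genotype 1b-Con1 carrying NS5A Y93H or Y93N, tested alongside the wild-type replicon. Cells are incubated 4 days with compound in DMEM with 5% FBS. Luciferase read-out, EC50 from a 4-parameter logistic fit, expressed as fold change versus wild type.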

For data set [10], the target named is T2, Nonstructural protein 5A (Hepatitis C virus). Nature of the data set: Inhibition of NS5A Q30R mutant in HuH7 cell infected HCV genotype 1a H77 assessed as decrease in viral replication after 4 days by luciferase reporter gene assay relative to wild type protein. As to conditions: Hepatitis C virus (isolate H77). Put shortly: as §1
In data set [11] the test system is T4, Nonstructural protein 5A (Hepatitis C virus), Q5L478 [Y93N].
T4 sequence (whole entry): T1 sequence (whole entry) with H93N
The data set can be described thus: Inhibition of NS5A Y93N mutant in HuH7 cell infected HCV genotype 1a H77 assessed as decrease in viral replication after 4 days by luciferase reporter gene assay relative to wild type protein. As to conditions: Hepatitis C virus (isolate H77). The essentials: as §1

Data set [12] in a line: AUC (0 to infinity) in mouse at 3 mg/kg, po by LC-MS method. It is filed as ADME, organism-based. The settings on record: in vivo. Also noted: dose 3 mg/kg, route oral, time infinity. Put shortly: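 Single dose, 3 mg/kg, in mouse or rat. IV vehicle: DMSO:Tween 80:PEG-400:D5W 2:5:20:73 (v/v). PO vehicle: Phosol 53 MCT:PEG-400:Poloxamer 124:Cremophor RH40 40:20:20:20 (w/w). Acetonitrile protein precipitation, then LC-MS/MS in negative-ion MRM against an internal standard; LOQ ~20 ng/mL.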

Data set [13] concerns T4, Nonstructural protein 5A (Hepatitis C virus), Q5L478 [Y93N]. The data set can be described thus: Inhibition of NS5A Y93N mutant in HuH7 cell infected HCV genotype 1b Con1 assessed as decrease in viral replication after 4 days by luciferase reporter gene assay relative to wild type protein. As to conditions: Hepatitis C virus (isolate Con1). The essentials:
as §2

One may read the kinetic solubility as the concentration staying in solution when a stock, usually in DMSO, is diluted into the medium. Broadly, the logD is lipophilicity at a set pH, counting ionised and neutral species. Low readings indicate lower lipophilicity, high ones higher lipophilicity. The term CLint scaled denotes a measure of how fast metabolising enzymes remove a compound, apart from limits set by blood flow. The low end stands for slow turnover, the high end for rapid turnover. As a reminder, the AUC(0-inf) is total exposure, with the tail of the curve extrapolated.

Numbering of substitutions follows the chain as printed. Converted amounts (≈) assume the structure as drawn.

`COC(=O)N[C@H](C(=O)N1CCC[C@H]1c1nc2ccc([C@H]3CC[C@H](c4ccc5nc([C@@H]6CCCN6C(=O)[C@@H](NC(=O)OC)C(C)C)[nH]c5c4)N3c3ccc(N4CCC(c5ccccc5)CC4)cc3)cc2[nH]1)C(C)C` yielded a kinetic solubility in data set [1] of 0.82 µM (≈ 0.813 µg/mL). The log distribution coefficient (logD) in [2] was 5.4. The results for the CLint scaled in data set [3] and in data set [4] were less than 25 mL/min/kg and 46.7 mL/min/kg, respectively.
For the compound `COC(=O)N[C@H](C(=O)N1CCC[C@H]1c1nc2ccc([C@H]3CC[C@H](c4ccc5nc([C@@H]6CCCN6C(=O)[C@@H](NC(=O)OC)C(C)C)[nH]c5c4)N3c3ccc(C4CCCCC4)cc3)cc2[nH]1)C(C)C`, the fold change (FC) in [5] is greater than 577; in [6], greater than 17; in [7] it was greater than 90; in data set [8] it was greater than 30; in data set [9], 1; in [10] it was greater than 30.
As for `COC(=O)N[C@H](C(=O)N1CCC[C@H]1c1nc2cc(F)c([C@H]3CC[C@H](c4cc5[nH]c([C@@H]6CCCN6C(=O)[C@@H](NC(=O)OC)C6CCOCC6)nc5cc4F)N3c3cc(F)c(N4CCC(c5ccccc5)CC4)c(F)c3)cc2[nH]1)C1CCOCC1`, the fold change (FC) in data set [5] is 3; in [7], 1; in [11] it was 2.
The compound `COC(=O)N[C@H](C(=O)N1CCC[C@H]1c1nc2cc([C@H]3CC[C@H](c4ccc5[nH]c([C@@H]6CCCN6C(=O)[C@@H](NC(=O)OC)C(C)C)nc5c4)N3c3cc(F)c(N4CCC(c5ccc(F)cc5)CC4)c(F)c3)ccc2[nH]1)C(C)C` registered a kinetic solubility in data set [1] of 0.9 µM (≈ 0.941 µg/mL). The logD in [2] is 5.8. The CLint scaled in data set [3] is less than 25 mL/min/kg; in [4] it was 53.3 mL/min/kg. The compound further came in with an AUC(0-inf) in [12] of 4590 ng·h/mL.
Turning to `COC(=O)N[C@H](C(=O)N1CCC[C@H]1c1nc2ccc([C@H]3CC[C@H](c4ccc5nc([C@@H]6CCCN6C(=O)[C@@H](NC(=O)OC)C(C)C)[nH]c5c4)N3c3cc(F)c(N4CCC(c5ccc(F)cc5)CC4)c(F)c3)cc2[nH]1)C(C)C`, the fold change (FC) in data set [5] was 20; in [6], 2; in data set [7], 20; in data set [11], 25; in [8], 3; in data set [9], 2. In addition, in data set [10], the fold change (FC) was found to be 3.
On to `COC(=O)N[C@H](C(=O)N1CCC[C@H]1c1nc2cc(F)c([C@H]3CC[C@H](c4cc5[nH]c([C@@H]6CCCN6C(=O)[C@@H](NC(=O)OC)C6CCOCC6)nc5cc4F)N3c3cc(F)c(N4CCC(c5ccc(F)cc5)CC4)c(F)c3)cc2[nH]1)C1CCOCC1`, for which the fold change (FC) in data set [5] turned out to be 2; in data set [7], 1; in [11], 2.
Turning to `COC(=O)N[C@H](C(=O)N1CCC[C@H]1c1nc2ccc([C@H]3CC[C@H](c4ccc5nc([C@@H]6CCCN6C(=O)[C@@H](NC(=O)OC)C(C)C)[nH]c5c4)N3c3ccc(Cl)cc3)cc2[nH]1)C(C)C`, the fold change (FC) in data set [5] is 670; in data set [6] it was 28; in data set [7], 83; in data set [11], 1160; in [8] it was 22; in data set [9], 1. Moreover, in [10], the fold change (FC) worked out at 44.
Regarding `COC(=O)N[C@H](C(=O)N1CCC[C@H]1c1nc2cc(F)c([C@H]3CC[C@H](c4cc5[nH]c([C@@H]6CCCN6C(=O)[C@@H](NC(=O)OC)C(C)C)nc5cc4F)N3c3cc(F)c(N4CCC(c5ccccc5)CC4)c(F)c3)cc2[nH]1)C(C)C`, the fold change (FC) in [5] was 49; in [6], 1; in [13], 1; in data set [7], 12; in data set [11], 50; in [8], 6. In addition, the fold change (FC) in [9] amounted to 1; in [10], 2.
The compound `COC(=O)N[C@H](C(=O)N1CCC[C@H]1c1nc2cc([C@H]3CC[C@H](c4ccc5[nH]c([C@@H]6CCCN6C(=O)[C@@H](NC(=O)OC)C(C)C)nc5c4)N3c3cc(F)c(N4CCC(c5ccccc5)CC4)c(F)c3)ccc2[nH]1)C(C)C` returned a solubility (kinetic) in [1] of 1.1 µM (≈ 1.13 µg/mL). Moreover, the values for the CLint scaled in data set [3] and in [4] were less than 25 mL/min/kg and 53.3 mL/min/kg, respectively. The compound further gave an AUC(0-inf) in [12] of 6830 ng·h/mL.
`COC(=O)N[C@H](C(=O)N1CCC[C@H]1c1nc2cc([C@H]3CC[C@H](c4ccc5[nH]c([C@@H]6CCCN6C(=O)[C@@H](NC(=O)OC)C(C)C)nc5c4)N3c3cc(F)c(N4CCCCC4)c(F)c3)ccc2[nH]1)C(C)C`: the fold change (FC) in data set [5] came out at 241; in data set [6] it was 5; in data set [7] it was 134; in [11], 510; in data set [8], 9; in [9], 1. Further, the fold change (FC) in data set [10] was 13. The compound also returned a solubility (kinetic) in data set [1] of 0.7 µM (≈ 0.666 µg/mL). The values for the CLint scaled in data set [3] and in data set [4] were 175 mL/min/kg and 187 mL/min/kg, respectively. Also, the AUC(0-inf) in [12] was found to be 1790 ng·h/mL.
`COC(=O)N[C@H](C(=O)N1CCC[C@H]1c1nc2ccc([C@H]3CC[C@H](c4ccc5nc([C@@H]6CCCN6C(=O)[C@@H](NC(=O)OC)C(C)C)[nH]c5c4)N3c3ccc(-c4ccccc4)cc3)cc2[nH]1)C(C)C`: the fold change (FC) in data set [5] came out at 329; in data set [13], 1; in data set [7], 47; in [11] it was 827; in [8], 24; in [9], 1. In data set [10], the fold change (FC) was 10.
